BindingDB's records for doi:10.1016/j.bmc.2011.02.028 (Kinki University, 2011)
Counter-ions that a name gives are not always drawn.

Experiment: Inhibition of rat small intestinal maltase after 30 mins
Outline: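 Enzyme source was rat small-intestinal brush-border membrane vesicles suspended in 0.1 M maleate buffer, pH 6.0. Substrate solutions were maltose 74 mM (maltase), sucrose 74 mM (sucrase) and isomaltose 7.4 mM (isomaltase). Glucose was measured by glucose oxidase. IC50 was read graphically from % inhibition versus log concentration.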

Compound	IC50
O=S(=O)([O-])O[C@H]([C@@H](O)[C@H](O)[C@H](O)CO)[C@H](O)C[S+]1C[C@@H](O)[C@H](O)[C@H]1CO (stereo partly drawn) [1,4-dideoxy-1,4-{(S)-[(2S,3R,4S,5R,6R)-2,4,5,6,7-pentahydroxy-3-(sulfooxy)heptyl]episulfoniumylidene}-D-arabinitol inner salt]	> 236 µM
O=S(=O)([O-])O[C@H]([C@@H](O)[C@H](O)[C@@H](O)CO)[C@H](O)C[S+]1C[C@@H](O)[C@H](O)[C@H]1CO (stereo partly drawn) [1,4-dideoxy-1,4-{(S)-[(2S,3R,4S,5R,6S)-2,4,5,6,7-pentahydroxy-3-(sulfooxy)heptyl]episulfoniumylidene}-D-arabinitol inner salt]	> 236 µM
O=S(=O)([O-])O[C@H]([C@@H](O)[C@@H](O)[C@H](O)CO)[C@H](O)C[S+]1C[C@@H](O)[C@H](O)[C@H]1CO (stereo partly drawn) [1,4-dideoxy-1,4-{(S)-[(2S,3R,4S,5S,6R)-2,4,5,6,7-pentahydroxy-3-(sulfooxy)heptyl]-episulfoniumylidene}-D-arabinitol inner salt]	> 236 µM
O=S(=O)([O-])O[C@H]([C@@H](O)[C@@H](O)[C@@H](O)CO)[C@H](O)C[S+]1C[C@@H](O)[C@H](O)[C@H]1CO (stereo partly drawn) [1,4-dideoxy-1,4-{(S)-[(2S,3R,4S,5S,6S)-2,4,5,6,7-pentahydroxy-3-(sulfooxy)heptyl]episulfoniumylidene}-D-arabinitol inner salt]	57 µM
O=S(=O)([O-])OC[C@H](O)C[S@@+]1C[C@@H](O)[C@H](O)[C@H]1CO [Salaprinol]	3.2 µM
O=S(=O)([O-])O[C@@H]([C@H](O)[C@@H](O)CO)[C@H](O)C[S@@+]1C[C@@H](O)[C@H](O)[C@H]1CO [ponkoranol]	> 100 µM
